From ChEMBL document CHEMBL1127507, “Search for the pharmacophore of bispyridinium-type allosteric modulators of muscarinic receptors” (J Med Chem, 1994)
Several values for one entry are separate records, joined by “and”; a condition that tells them apart may be missing. Equal entries are not always repeated.

Tests used:
[1] = Partition coefficient (logP); assay type: physicochemical; conditions: octanol/water
How it was run: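 Compound at 5×10^-5 M in octanol-saturated Na2HPO4 buffer pH 7.4, absorbance at 290 nm; 0.7 mL shaken 2 h with equal volume buffer-saturated octanol, centrifuged, aqueous absorbance remeasured; partition coefficient and log P from absorbance difference.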

[2] = molecular target: T1, Muscarinic acetylcholine receptor M2 (Sus scrofa, UniProt P06199); test: Reduction of dissociation rate of [3H]N-methylscopolamine ([3H]NMS) from muscarinic acetylcholine receptor M2 of pig heart
T1 sequence (P06199 whole entry): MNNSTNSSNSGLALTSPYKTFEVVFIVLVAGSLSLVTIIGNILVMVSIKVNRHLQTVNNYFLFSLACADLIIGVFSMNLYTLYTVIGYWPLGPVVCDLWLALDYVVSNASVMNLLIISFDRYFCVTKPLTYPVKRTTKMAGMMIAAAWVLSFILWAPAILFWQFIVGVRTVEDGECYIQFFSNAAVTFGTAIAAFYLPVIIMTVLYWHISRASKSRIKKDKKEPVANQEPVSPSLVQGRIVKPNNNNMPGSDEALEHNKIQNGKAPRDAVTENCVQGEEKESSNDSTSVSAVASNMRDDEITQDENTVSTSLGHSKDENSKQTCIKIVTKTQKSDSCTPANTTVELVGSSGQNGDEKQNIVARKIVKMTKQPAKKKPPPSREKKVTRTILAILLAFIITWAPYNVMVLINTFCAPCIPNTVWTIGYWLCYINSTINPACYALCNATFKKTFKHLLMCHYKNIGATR
How it was run: (§1)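 Porcine ventricular membranes (sucrose homogenate, 80000g pellet in 50 mM Tris-HCl pH 7.4) preincubated 30 min with 0.2 nM [3H]NMS in 3 mM MgHPO4/50 mM Tris-HCl, pH 7.3, 37 °C; dissociation started with 1 μM atropine plus compound. Residual binding at 4 min (two-point) gave k-1; sigmoid fit yielded EC50 and slope; filtration, scintillation; n=3-5.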

[3] = molecular target: T2, Muscarinic acetylcholine receptor M2 (Sus scrofa) (UniProt P06199); test: Hill coefficient, slope factors of reduction in dissociation rate of [3H]NMS from M2 receptor of pig heart; how it was run: as §1
T2 sequence (whole entry): T1 sequence (P06199 whole entry)

Compound | logP [1] | EC50 [2] | nH [3]
O/N=C/c1cc[n+](CCC[n+]2ccc(/C=N/OCc3c(Cl)cccc3Cl)cc2)cc1 | 1.7 | 11 µM | 1.3
N#Cc1cc[n+](CCC[n+]2ccc(/C=N/OCc3c(Cl)cccc3Cl)cc2)cc1 |  | 17 µM | 1.1
Clc1cccc(Cl)c1CO/N=C/c1cc[n+](CCCc2ccccc2)cc1 | 0.5 | 9.4 µM | 1.2
O/N=C/c1cc[n+](CCC[n+]2ccc(/C=N/O)cc2)cc1 [TRIMEDOXIME] |  | > 1000 µM | 
CC[N+](CC)(CC)CCC[n+]1ccc(/C=N/OCc2c(Cl)cccc2Cl)cc1 | 1.4 | 23 µM | 0.9
Clc1cccc(Cl)c1CO/N=C/c1cc[n+](CCC[n+]2ccc(/C=N/OCc3c(Cl)cccc3Cl)cc2)cc1 | 0.6 | 4.7 µM | 1.7
CO/N=C/c1cc[n+](CCC[n+]2ccc(/C=N/OCc3c(Cl)cccc3Cl)cc2)cc1 | -2 | 4.5 µM | 1.2
CO/N=C/c1cc[n+](CCC[n+]2ccc(/C=N/OC)cc2)cc1 |  | > 1000 µM | 
CN(C)c1cc[n+](CCC[n+]2ccc(/C=N/OCc3c(Cl)cccc3Cl)cc2)cc1 | 1.5 | 4.2 µM | 1.3
Clc1cccc(Cl)c1CO/N=C/c1cc[n+](CCC[n+]2ccccc2)cc1 |  | 21 µM | 1.2
Cc1cc[n+](CCC[n+]2ccc(/C=N/OCc3c(Cl)cccc3Cl)cc2)cc1 | 1.3 | 12 µM | 1.1
COc1ccc(CCC[n+]2ccc(/C=N/OCc3c(Cl)cccc3Cl)cc2)cc1 | 0.3 | 6 µM | 1.5
CCC[n+]1ccc(/C=N/OCc2c(Cl)cccc2Cl)cc1 | 0.6 | 26 µM | 1.2
C[N+](C)(C)CCC[n+]1ccc(/C=N/OCc2c(Cl)cccc2Cl)cc1 | 1.7 | 25 µM | 1.5 and 1.3
